Bioassay records from PubChem BioAssay.
A selection: hits, their analogues and other compounds. The true share with any hit is near 4.9%.
STAT1 activator = activators of IFN-gamma induced STAT1 signaling | activation (% of control), % at 5.5 µM | NIH 3T3 STAT1-luciferase reporter, luminescence; 100% = IFN-gamma alone, no compound | actives 2.6% (n = 200,000);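 active = activation above the screen-wide mean activation plus 3 SD, cut at about 130% in these data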;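 also: raw ratio to IFN-gamma control signal so 100% means no change and 0% no light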
STAT1 inh = STAT1 signaling inhibition; inhibition, % at 5.5 µM; NIH 3T3 STAT1-luciferase reporter, IFN-gamma, luminescence; actives 0.35% (n = 200,000); AID 920;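 active = inhibition above a set limit, the mean inhibition across all tested compounds plus 3 SD, cut at about 34% in these data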;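 also: 0% = IFN-gamma with DMSO and 100% = IFN-gamma with 300 µM nifuroxazide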
NF-kB neuron act = raises NF-kB expression in human neuronal cells. AID 1239. NF-kB reporter expression; active compounds read high. fold change at 12.5 µM. actives 1.6% (n = 190,000); in the data active = fold change above about 3.3
APP 5'UTR act = activates APP 5'UTR luciferase reporter. SH-SY5Y APP 5'UTR luciferase reporter, luminescence; zero percent = DMSO vehicle wells. activation, % at 2 µM. actives 1% (n = 190,000). AID 1276;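 active = activation above a set limit, based on mean plus 3 SD of controls, cut at about 140% in these data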
STAT3 inh = reduces IL-6 driven STAT3 reporter signal; inhibition, % at 5.5 µM; actives 0.89% (n = 190,000); AID 862; U3A cells, IL-6 STAT3-luciferase reporter, luminescence; host cell line lacks STAT1;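 active = inhibition above the mean inhibition across all screened compounds plus 3 SD, cut at about 44% in these data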;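 also: 0% = DMSO only wells and 100% = 100 µM nifuroxazide control wells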
STAT3 act = activators of IL-6 induced STAT3 signaling. U3A cells, IL-6 STAT3-luciferase reporter, luminescence; 100% = signal with IL-6 EC80 alone. activation (% of control), % at 5.6 µM. actives 0.91% (n = 190,000). AID 871;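 active = activation above the screen-wide mean of compound activation plus 3 SD, cut at about 130% in these data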;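 also: 0% = background luminescence of wells with medium and substrate only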
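Test system: Human STAT1-deficient U3A cells with stable STAT3-luciferase reporter | Also added: Interleukin-6, 33 ng/mL | Timing: Compound pre-incubation 1 h before IL-6, then 6 h stimulation at 37 °C | Technique: Luciferase reporter luminescence | Read-out: Percent of IL-6-only median luminescence | Benchmarks: IL-6-only wells as 100% reference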
* = called active by the depositor; / = no result given.

SMILES | STAT1 activator | STAT1 inh | NF-kB neuron act | APP 5'UTR act | STAT3 inh | STAT3 act
C/C(N)=C(/C#N)C(=O)CSc1nc2ccc(C)cc2[nH]1 | 150* | -52 | 4.3* | 141* | -17 | 118
CC(=O)c1sc(NC(=O)c2cccc(C)c2)nc1C | 131* | -35 | 5.5* | 124 | 22 | 83
Cn1c(NCc2ccc(Cl)cc2)nc2ccccc21 | 136* | -39 | 0.79 | 70 | 8 | 101
CC(C)(C)C(=O)NC(=S)NCc1ccccc1 | 93 | 8 | 1 | 5 | 6 | 97
O=C(Cc1cccs1)N/N=C/C=C/c1ccccc1 | 118 | -20 | 1.4 | 34 | -10 | 109
Cc1ccc(/C(N)=N/OC(=O)c2ccco2)cc1 | 94 | 6 | 5.2* | 162* | 31 | 77
COc1cc(C(=O)NCCOc2cccc3cccnc23)cc(OC)c1OC | 83 | 17 | 1 | 1 | 15 | 89
CS(=O)(=O)N1CCc2cc(C(=O)OCC(=O)c3ccccc3)ccc21 | 156* | -57 | 4* | 8 | -13 | 111
Cc1cc(N2CCCCC2)n2ncc(-c3ccc(Cl)cc3)c2n1 | 139* | -43 | 1.1 | 38 | -22 | 121
CCCCNC1=CC(=O)C(=O)c2ccccc21 | 99 | 0 | 0.52 | -11 | -1 | 102
CC(C)(C)c1ccc(C(=O)Nc2cnccn2)cc1 | 116 | -17 | 6.4* | 173* | 37 | 71
NC(=O)C1CCN(C(=O)CCSc2ccc(Cl)cc2)CC1 | 114 | -15 | 1.4 | -3 | -6 | 107
Fc1ccc2nc3[nH]c4ccccc4c3nc2c1 | 214* | -125 | 4.4* | 157* | -34 | 135*
O=C(CCc1nnc(-c2ccc3c(c2)OCO3)o1)NC(c1ccccn1)C(F)(F)F (stereo not drawn) | 105 | -5 | / | 14 | 12 | 95
COc1ccc(-c2noc(Cc3ccccc3OC)n2)cc1 | 122 | -25 | 1.4 | 20 | 9 | 95
COc1cc(NC(=O)COC(=O)c2nc3nc(C)cc(C)n3n2)cc(OC)c1 | 104 | -4 | 1 | -14 | -7 | 108
Cc1nc(-c2ccc(NC(=O)C3CCCCC3)cc2)cs1 | 138* | -41 | 3.5* | 167* | 26 | 83
Cc1ccc(NC(=O)c2cccs2)cc1 | 131* | -34 | 2.9 | 75 | 1 | 101
S=C(c1ccc(-c2ccccc2Cl)o1)N1CCCCC1 | 141* | -45 | 0.95 | 88 | 1 | 98
Cc1ccc(Nc2nc(=O)c3cccnc3s2)cc1 | 137* | -41 | 4.3* | 68 | -47 | 144*
C/C(=N\Nc1ncc(Cl)cc1Cl)c1ccccn1 | 36 | 69* | 0.44 | -70 | 94* | 23
CCCN(c1ccc(C(C)C)cc1)S(=O)(=O)c1c(C)noc1C | 94 | 7 | 0.92 | 13 | -5 | 105
COc1cc(C(=O)Nc2ccc(N(C)C)cc2)c([N+](=O)[O-])cc1OC | 146* | -49 | / | 53 | 6 | 100
O=C(O)c1c2c(nc3ccccc13)/C(=C/c1ccc(O)cc1)CC2 | 59 | 43* | 0.93 | 36 | 58* | 56
CC1=NN(c2ccccc2)C(=O)C1N=Nc1ccc(N)cc1 (stereo not drawn) | 98 | 2 | 0.64 | -25 | 8 | 97
SMILES | STAT1 activator | STAT1 inh | NF-kB neuron act | APP 5'UTR act | STAT3 inh | STAT3 act
COc1ccc(OC)c(-c2cc(C3CCN(C(=O)OC(C)(C)C)CC3)[nH]n2)c1 | 112 | -14 | 0.92 | 16 | 6 | 106
NC(=O)c1ccc(NC(=O)COC(=O)c2cccc(Oc3ccccc3)c2)cc1 | 104 | -5 | 1.3 | 13 | 3 | 101
Cc1ccc([N+](=O)[O-])cc1NC(=O)c1ccc2c(c1)OCO2 | 97 | 1 | 1 | -26 | 11 | 95
O=C(/C=C/c1cccs1)Nc1nccs1 | 134* | -37 | 2.1 | 122 | 22 | 85
O=C(c1cc2ccccc2oc1=O)N1CCN(Cc2ccc3c(c2)OCO3)CC1 | 103 | -3 | 1.6 | 12 | 11 | 96
Fc1ccc(/C=N/Nc2ccccn2)cc1 | 117 | -19 | 2 | 49 | 1 | 97
CCn1c(=O)c(C)nn2c3ccccc3nc12 | 108 | -8 | 1 | -12 | 10 | 97
CC(NC(=O)CNC(=O)C1O[C@@H]2OC(C)(C)O[C@@H]2[C@H]2OC(C)(C)O[C@@H]12)C(=O)O (stereo partly drawn) | 105 | -7 | 1 | 10 | 2 | 103
CC(C)CCSc1nc2ccccc2[nH]1 | 129* | -31 | 1.1 | 100 | 11 | 91
COc1cc(N2CCCC2)c(OC)cc1/C=c1/sc2nc3ccccc3n2c1=O | 100 | 0 | 0.9 | 18 | -14 | 114
CC(=O)NC(=S)Nc1ccc(-c2nc3ccc(C)cc3s2)cc1 | 125 | -27 | 3.7* | 110 | 1 | 106
Cc1cc(SCC(=O)N(C)C2CCS(=O)(=O)C2)nc2c(C)cccc12 (stereo not drawn) | 98 | 2 | 1 | -16 | 5 | 101
Cc1ccccc1C(=O)Nc1ccc(C(=O)N/N=C/c2ccncc2)cc1 | 97 | 2 | 0.7 | -2 | 12 | 99
Cc1nn(C)c(Cl)c1C(N)=O | 97 | 2 | 1.2 | -7 | 3 | 102
COc1cc(NC(=O)c2ccccc2Cl)ccc1NC(=O)c1ccco1 | 146* | -51 | 3.1 | 93 | 21 | 85
COc1ccccc1NC(=O)CN1CCN(c2ccccc2)CC1 | 100 | -3 | 1.1 | 10 | -15 | 113
COCCNC(=O)c1cc2cc(Cl)cc(Cl)c2oc1=O | 103 | -4 | 1.5 | -29 | -4 | 106
Cc1cc(C)nc(NC(=O)/C=C/c2ccccc2Cl)c1 | 126 | -28 | 3.2 | 110 | -13 | 111
CC1CN(C(=O)c2cccc(COc3ccc(Br)cc3)c2)CC(C)O1 (stereo not drawn) | 124 | -27 | 2.5 | 72 | -21 | 120
C=C(C)C1CC=C(C)/C(=N/NC(=O)c2ccoc2C)C1 (stereo not drawn) | 138* | -43 | 1.3 | 29 | 3 | 98
COc1ccc2[nH]c(=O)c(-c3nnn(-c4ccccc4)n3)cc2c1 | 120 | -20 | 1.2 | 55 | / | /
O=C(Nc1ccc(Cl)cc1F)C1CC1 | 94 | 7 | 0.89 | -6 | 13 | 91
CCN(CC)C(=O)COc1ccc(-c2ccccc2)cc1 | 132* | -35 | 2 | 33 | 10 | 93
COc1cc(NC(=O)/C=C/c2ccccc2[N+](=O)[O-])cc(OC)c1 | 112 | -13 | 1 | 8 | -7 | 105
CN(C)S(=O)(=O)Oc1ccc(C(=O)Nc2cccc(Cl)c2)cc1 | 143* | -48 | 2.3 | 123 | 3 | 104
COCCNC(=O)CSc1nc2ccc(N3CCOCC3)cc2c(=O)n1Cc1ccc(OC)cc1 | 121 | -23 | 1.9 | 48 | -3 | 107
O=C(CSc1nnc(-c2csc3c2CCCC3)o1)Nc1ccccc1 | 138* | -42 | 3.4* | 203* | 4 | 104
